Assay results reported in ChEMBL document CHEMBL1125929, “Octoclothepin enantiomers. A reinvestigation of their biochemical and pharmacological activity in relation to a new receptor-interaction model for dopamine D-2 receptor antagonists” (J Med Chem, 1991).

Legend:
Format in all cases: functional
Settings in all cases: sc
Mus musculus = test: Dose to antagonise, when given subcutaneously to mice (in vivo) using methyl phenidate antagonism test
How it was run: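 Male NMRI mice (18–25 g) got test compound sc 2 h before methyl phenidate (222 μmol/kg sc). Mice were placed in pairs on corrugated cardboard in gnawing cages. Gnawing was judged 1 h later by inspecting the cardboard. Six to nine pairs per dose.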

Rattus norvegicus [1] = test: Dose to antagonise, when given subcutaneously to 6-OH-DA-lesioned rats, using SK & F 38393 antagonism test.(in vivo)
How it was run: (§1)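 Unilateral 6-OHDA-lesioned rats, tested 2–9 months after lesioning once stable contralateral circling was seen. Agonist was pergolide (0.05 μmol/kg sc) or SK&F 38393 (4.3 μmol/kg sc), given 2 h after the test compound. Inhibition was calculated as percent of each rat's own control circling response. Four to eight rats per dose.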

Rattus norvegicus [2] = test: Dose to antagonise, when given subcutaneously to 6-OH-DA-lesioned rats, using pergolide antagonism test.(in vivo); how it was run: as §1
Rattus norvegicus [3] = test: Dose to antagonise, when given subcutaneously to rats (in vivo) using catalepsy test, maximum effect 1-6h.
How it was run: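 Male Wistar rats (170–270 g) were scored hourly 1–6 h after dosing on a vertical wire grid. Catalepsy counted as present after at least 15-s immobility. The maximum effect over 1–6 h was taken. Eight to twelve animals per dose.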

Rattus norvegicus [4] = test: Dose to antagonise, when given subcutaneously to rats (in vivo) using flexor reflex St 587 antagonism test.
Rattus norvegicus [5] = test: Dose to antagonise, when given subcutaneously to rats (in vivo) using inhibition of locomotor motility test
How it was run: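 Locomotor activity of male Wistar rats was measured in photocell cages 2 h after test compound or saline. Four to eight animals per dose.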

Rattus norvegicus [6] = test: Dose to antagonise, when given subcutaneously to rats (in vivo) using quipazine antagonism test.
How it was run: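 Rats got test compound 2 h before quipazine (15 μmol/kg sc). Each rat was observed singly in a perspex box, and head twitches were counted 30–40 min after quipazine. Inhibition was expressed as percent of a parallel control group. Four to eight rats per dose.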

Question: How did the ED50 (Mus musculus) turn out when `CN1CCN([C@@H]2Cc3ccccc3Sc3ccc(Cl)cc32)CC1` was run?
Answer: Its ED50 is 3.8 µmol/kg.

Question: And the ED50 (Rattus norvegicus [1])?
Answer: Its ED50 is 1.9 µmol/kg.

Question: What about the ED50 (Rattus norvegicus [2]) of the same compound?
Answer: Its ED50 is 0.31 µmol/kg.

Question: And the ED50 (Rattus norvegicus [3])?
Answer: The ED50 was 24 µmol/kg.

Question: And the ED50 (Rattus norvegicus [4])?
Answer: Its ED50 is 0.095 µmol/kg.

Question: And the ED50 (Rattus norvegicus [5])?
Answer: Its ED50 is 0.46 µmol/kg.

Question: And the ED50 (Rattus norvegicus [6])?
Answer: The ED50 was 0.012 µmol/kg.

Question: With `CN1CCN([C@H]2Cc3ccccc3Sc3ccc(Cl)cc32)CC1` as the compound, how does the ED50 (Mus musculus) read?
Answer: The ED50 was 0.2 µmol/kg.

Question: What about the ED50 (Rattus norvegicus [1]) of the same compound?
Answer: Its ED50 is 0.85 µmol/kg.

Question: What about the ED50 (Rattus norvegicus [2]) of the same compound?
Answer: The ED50 was 0.017 µmol/kg.

Question: And the ED50 (Rattus norvegicus [3])?
Answer: Its ED50 is 0.65 µmol/kg.

Question: And the ED50 (Rattus norvegicus [4])?
Answer: Its ED50 is 0.26 µmol/kg.

Question: And the ED50 (Rattus norvegicus [5])?
Answer: The ED50 was 0.12 µmol/kg.

Question: What about the ED50 (Rattus norvegicus [6]) of the same compound?
Answer: The ED50 was 0.02 µmol/kg.

Question: For `CN1CCN(C2Cc3ccccc3Sc3ccc(Cl)cc32)CC1` (stereo unspecified) [CLOROTEPINE], which ED50 (Mus musculus) is on record?
Answer: Its ED50 is 0.19 µmol/kg.

Question: And the ED50 (Rattus norvegicus [1])?
Answer: Its ED50 is 0.25 µmol/kg.

Question: And the ED50 (Rattus norvegicus [2])?
Answer: Its ED50 is 0.033 µmol/kg.

Question: And the ED50 (Rattus norvegicus [3])?
Answer: Its ED50 is 1.3 µmol/kg.

Question: What about the ED50 (Rattus norvegicus [4]) of the same compound?
Answer: Its ED50 is 0.064 µmol/kg.

Question: And the ED50 (Rattus norvegicus [5])?
Answer: Its ED50 is 0.18 µmol/kg.

Question: What about the ED50 (Rattus norvegicus [6]) of the same compound?
Answer: Its ED50 is 0.019 µmol/kg.
